From ChEMBL document CHEMBL4480390, “Cink4T, a quinazolinone-based dual inhibitor of Cdk4 and tubulin polymerization, identified via ligand-based virtual screening, for efficient anticancer therapy” (Eur J Med Chem, 2019)
Calls of active or inactive are those of the source. The rule behind the calls is not given here.

How the values were obtained:
CDK2/Cyclin A2 = CDK2/Cyclin A2 (Homo sapiens, UniProt P24941); assay: Inhibition of human full length N-terminal GST-fused CDK2 (M1 to L298 residues)/human full length Cyclin-A2 (M1 to L432 residues) expressed in Sf9 cells using histone H1 as substrate measured after 1 hr by ADP-glo luminescence assay
A549 [1] = assay: cells; conditions: Homo sapiens, A549, 72 h
T47D = assay: Cell cycle arrest in human T47D cells assessed as accumulation at G0/G1 phase at 1.5 uM treated 18 hrs post serum-starvation measured after 18 hrs in presence of fresh medium containing FBS by propidium iodide staining based flow cytometry (reference value: 60.3%); assay type: functional
Calu-1 = assay: Cell cycle arrest in human Calu1 cells assessed as accumulation at G0/G1 phase at 0.9 uM treated 18 hrs post serum-starvation measured after 18 hrs in presence of fresh medium containing FBS by propidium iodide staining based flow cytometry (reference value: 69.2%); assay type: functional
A549 [2] = assay: Cell cycle arrest in human A549 cells assessed as accumulation at G2/M phase at 0.8 uM treated 32 hrs post mimosine addition measured after 18 hrs in presence of fresh medium by propidium iodide staining based flow cytometry (reference value: 14%); assay type: functional
MDA-MB-468 [3] = assay: Cell cycle arrest in human MDA-MB-468 cells assessed as ratio of G1 to S phase at 22 uM measured after 18 hrs by propidium iodide staining based flow cytometry (reference value: 2.17); assay type: functional
[4] = biological target: Cyclin-dependent kinase 4/cyclin D1 (Homo sapiens) (UniProt P11802+P24385); assay: Inhibition of CDK4/cyclin D1 in human T47D cells assessed as reduction in phosphorylation of pRb at Ser807/11 residues at 1.5 uM measured after 18 hrs by Western blot analysis; assay type: cell-based
Method in brief: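 T47D cells left untreated or treated 18 h at 0.75 or 1.5 µM. Western blots probed with phospho-specific pRb antibodies (Ser780, Ser795, Ser807/811) and a total-pRb antibody; HRP-conjugated secondary for detection.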

A549 [5] = assay: Cell cycle arrest in human A549 cells assessed as accumulation at S phase at 0.8 uM measured after 18 hrs by propidium iodide staining based flow cytometry (reference value: 21%); assay type: functional
Cytochrome P450 1A2 = biological target: T1, Cytochrome P450 1A2 (Homo sapiens, UniProt P05177); assay: Inhibition of recombinant human CYP1A2 expressed in baker's yeast-derived microsomes using 3-cyano-7-ethoxycoumarin as substrate by fluorescence assay; assay type: ADME
T1 sequence (P05177 whole entry): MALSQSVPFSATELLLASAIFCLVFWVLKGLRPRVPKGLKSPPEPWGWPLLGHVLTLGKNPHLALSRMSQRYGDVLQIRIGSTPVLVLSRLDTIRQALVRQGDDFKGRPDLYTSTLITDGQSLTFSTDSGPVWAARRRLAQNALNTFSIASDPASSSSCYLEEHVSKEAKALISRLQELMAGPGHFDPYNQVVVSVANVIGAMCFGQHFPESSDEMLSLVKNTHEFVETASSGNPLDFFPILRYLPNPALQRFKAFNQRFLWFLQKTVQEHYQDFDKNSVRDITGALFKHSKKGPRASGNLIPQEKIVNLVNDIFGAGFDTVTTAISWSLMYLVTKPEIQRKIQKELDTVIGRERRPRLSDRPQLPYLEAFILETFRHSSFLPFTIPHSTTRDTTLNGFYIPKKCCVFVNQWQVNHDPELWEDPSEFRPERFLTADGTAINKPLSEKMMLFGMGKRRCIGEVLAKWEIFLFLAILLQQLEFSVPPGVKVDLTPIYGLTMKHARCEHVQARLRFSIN

MDA-MB-468 [6] = assay: Cell cycle arrest in human MDA-MB-468 cells assessed as ratio of G1 to S phase at 10.85 uM measured after 18 hrs by propidium iodide staining based flow cytometry (reference value: 2.17); assay type: functional

Structure (SMILES): O=C(COc1ccc(-c2nc3ccccc3c(=O)[nH]2)cc1)Nc1cccc(Cl)c1
- IC50 (CDK2/Cyclin A2): > 100000 nM
- EC50 (A549 [1]): 800 nM
- Activity (T47D): 68.1%
- Activity (Calu-1): 75%
- Activity (A549 [2]): 35%
- Ratio (MDA-MB-468 [3]): 3.15
- inhibition [4]: Active
- Activity (A549 [5]): 10%
- IC50 (Cytochrome P450 1A2): > 5000 nM
- Ratio (MDA-MB-468 [6]): 3.46
